Two substances from publication PMC3026963 (The Biochemical journal, 2010) can be followed below.

Entries after “also recorded” stand apart in the source; their conditions may differ.

In this test the target is CK2α catalytic subunit (Homo sapiens, UniProt P68400). As to the kind of experiment: In vitro phosphorylation assay of CK2α with peptide substrate RRRADDSDDDDD
It is filed as biochemical. To be noted: substrate RRRADDSDDDDD
An outline of the steps: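 Activity is expressed as % of no-peptide control, as the mean of at least three independent experiments. Full-length murine NBD1ΔF508 (389–673) tests were run at 350 μM ATP.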

CK2α catalytic subunit, sequence (P68400 whole entry): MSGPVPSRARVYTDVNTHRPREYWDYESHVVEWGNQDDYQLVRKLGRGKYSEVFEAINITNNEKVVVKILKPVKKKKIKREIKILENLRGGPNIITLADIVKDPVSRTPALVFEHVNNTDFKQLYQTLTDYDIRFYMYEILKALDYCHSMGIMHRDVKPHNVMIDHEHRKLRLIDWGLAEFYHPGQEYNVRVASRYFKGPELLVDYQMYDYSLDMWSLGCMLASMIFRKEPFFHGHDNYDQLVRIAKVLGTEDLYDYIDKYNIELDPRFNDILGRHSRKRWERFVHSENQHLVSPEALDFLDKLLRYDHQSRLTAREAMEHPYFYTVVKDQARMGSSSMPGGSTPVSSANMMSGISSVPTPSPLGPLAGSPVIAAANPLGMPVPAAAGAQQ

Take “β-peptide: peptide reproducing the C-terminal segment of the CK2 β-subunit encompassing residues 182–203 (QFVPRLYGFKIHPMAYQLQLQA; UniProt P67870 182-203, looked up, fragment) [reference compound]”: where the note is “β-peptide alone”, the “onset of stimulation of CK2α catalytic activity” value was found to be 50 µM. Turning to “CFTRΔI507 peptide: CFTR(500–518) peptide with Ile^507 deleted (GTIKENIFGVSYDEYRYR)”, for the setting “compared with the parent peptide”, the “inhibitory efficacy on CK2α (in words)” value was “loss in inhibitory efficacy; also recorded: unable to exert the same efficacy of the CFTRΔF508 peptide”.
